Data set [1] deals with HCT-116. As to the kind of experiment: Cytotoxicity against human HCT116 cells at 1.25 to 20 uM after 96 hrs by MTT assay. The class given is functional, cell-based. In outline:
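HCT116 cells in DMEM with 10% FBS, seeded at 4 × 10^3 per well and left overnight at 37 °C. Treated in 1% FBS–DMEM for 96 h, then MTT for 3 h. Formazan dissolved in DMSO, absorbance read at 570 nm. DMSO vehicle control. Two independent assays, mean ± SD.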
(In general: Tetrazolium assays rely on reduction of a dye to a coloured formazan, in cell work by metabolically active cells.)

Data set [2] relates to Cancer cell lines. As to the kind of experiment: Antitumor activity against human HCT116 cells xenografted in 48 hpf zebrafish embryo assessed as inhibition of cancer cell proliferation at 80 uM treated for 4 days. The class given is functional, cell-based. The method, boiled down: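 HCT116 cells labelled with 2 μg/mL DiI were injected into the yolk sac of 48 hpf embryos. Embryos were held singly in E3 without methylene blue with compound (80 μM), 10 μM API-H7 as positive control or DMSO, at 31 °C for 96 h, 8 per group. Larvae were dissociated with collagenase/dispase for 2 h at 37 °C, fixed in paraformaldehyde, and fluorescent cells counted by microscopy. Two independent assays.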

In data set [3] the test system is HCT-116. Nature of the data set: Induction of apoptosis in human HCT116 cells assessed as PARP cleavage at 20 uM after 72 hrs by immunoblotting. In kind it is functional, cell-based. The method, boiled down:
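HCT116 cells were treated with 20 μM compound for 72 h and lysed in ice-cold buffer with PMSF and protease inhibitors. Protein in the cleared supernatant was measured by BCA, and PARP cleavage was detected by western blot with actin as reference.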
A general note: A western blot detects proteins with antibodies after separation by electrophoresis.

Data set [4] is filed under the species Danio rerio. Nature of the data set: Teratogenic effect in zebrafish assessed as delayed hatching at 160 uM after 72 hrs by microscopy. The class given is organism-based. The settings on record: in vivo. The method, boiled down:
(§1)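 Fertilized eggs were exposed from the eight-cell stage, 8 per well, at 31 °C for 72 h. Development, malformations and survival were then recorded by microscopy.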

The species entered for data set [5] is Danio rerio. As to the kind of experiment: Teratogenic effect in zebrafish assessed as skeletal deformities at 160 uM after 72 hrs by microscopy. The settings on record: in vivo. The class given is organism-based. In outline:
as §1

For data set [6], the species on record is Danio rerio. As to the kind of experiment: Teratogenic effect in zebrafish assessed as abnormal heart at 160 uM after 72 hrs by microscopy. The settings on record: in vivo. In kind it is organism-based. The method, boiled down: as §1
The species entered for data set [7] is Danio rerio. Nature of the data set: Teratogenic effect in zebrafish assessed as abnormal head at 160 uM after 72 hrs by microscopy. The class given is organism-based. The settings on record: in vivo. The method, boiled down:
as §1

For data set [8], the species on record is Danio rerio. As to the kind of experiment: Teratogenic effect in zebrafish assessed as slow heartbeat at 160 uM after 72 hrs by microscopy. The class given is organism-based. The following applies: in vivo. In outline: as §1
For data set [9], the system named is Danio rerio. As to the kind of experiment: Teratogenic effect in zebrafish assessed as heart sac edema at 160 uM after 72 hrs by microscopy. The class given is organism-based. The settings on record: in vivo. The method, boiled down:
as §1

The species entered for data set [10] is Danio rerio. As to the kind of experiment: Teratogenic effect in zebrafish assessed as abnormal development of yolk sac at 160 uM after 72 hrs by microscopy. In kind it is toxicity, organism-based. The settings on record: in vivo. The method, boiled down: as §1
The species entered for data set [11] is Danio rerio. Nature of the data set: Teratogenic effect in zebrafish assessed as developmental toxicity at 40 to 80 uM after 72 hrs by microscopy. In kind it is organism-based. The following applies: in vivo. The method, boiled down: as §1
Data set [12] deals with Cancer cell lines. Nature of the data set: Antitumor activity against human HCT116 cells xenografted in 48 hpf zebrafish embryo assessed as inhibition of cancer cell proliferation compound treated for 4 days. In kind it is functional, cell-based. For orientation: In xenograft studies the graft and the host belong to different species.
For another data set, the system named is beta-glucosidase. Nature of the data set: (§2) Drug metabolism assessed as zebrafish intestinal beta-glucosidase-mediated deglycosylation of compound at 80 uM after 2.5 hrs by resorufin-beta-D-glucopyranoside-based fluorescence assay. In kind it is ADME, Danio rerio. The following applies: zebrafish intestinal beta-glucosidase, probe resorufin-beta-D-glucopyranoside, read-out: Drug metabolism. The method, boiled down:
(§3)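 Larvae at 7 dpf (24 per well) were incubated in E3 without methylene blue with Res-β-Glc probe at 400 μM, with or without 80 μM compound, for 2.5 h at 31 °C, then washed. Larvae showing reduced fluorescence against probe-alone larvae were counted by microscopy (n = 3, SD). Lysates were also read at ex 570/em 610 nm.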

The nature of data set [13]: Drug metabolism assessed as zebrafish intestinal beta-glucosidase-mediated formation of quercetin after 2.5 hrs by resorufin-beta-D-glucopyranoside-based fluorescence assay. The class given is ADME, Danio rerio. The method, boiled down:
as §3

Data set [14] can be described thus: Drug metabolism assessed as zebrafish intestinal beta-glucosidase-mediated formation of quercetin at 80 uM after 2.5 hrs by resorufin-beta-D-glucopyranoside-based fluorescence assay. In kind it is ADME, Danio rerio. In outline:
as §3

Data set [15] in a line: as §2. The class given is ADME, Danio rerio. The settings on record: 2.5 h, 80 µM. The method, boiled down:
as §3

Molecules are shown by their SMILES. The source made the active and inactive calls. The calls are words filed in the database; no cut-off is given here.

Results on 5 molecules are retold here after ChEMBL document CHEMBL3351339, “Delineation of the role of glycosylation in the cytotoxic properties of quercetin using novel assays in living vertebrates” (J Nat Prod, 2014).

For `C[C@@H]1O[C@@H](Oc2c(-c3ccc(O)c(O)c3)oc3cc(O)cc(O)c3c2=O)[C@H](O)[C@H](O)[C@H]1O`, the result in the data set with HCT-116 [1] was Active. Besides, the result in the data set with Cancer cell lines [2] was inactive.

`O=c1c(O[C@@H]2O[C@H](CO)[C@H](O)[C@H](O)[C@H]2O)c(-c2ccc(O)c(O)c2)oc2cc(O)cc(O)c12`: the outcome with HCT-116 [1] was Active. For the same molecule, in the data set with Cancer cell lines [2], the outcome was inactive.

On to `O=c1c(O[C@@H]2O[C@H](CO)[C@@H](O)[C@H](O)[C@H]2O)c(-c2ccc(O)c(O)c2)oc2cc(O)cc(O)c12` [ISOQUERCETIN], for which the result in the data set on HCT-116 [1], in the data set with HCT-116 [3] and in the data set with Cancer cell lines [2] was Active. Further, the Activity entry in the data set filed under Danio rerio [4], in the data set filed under Danio rerio [5], in the data set listed under Danio rerio [6], in the data set listed under Danio rerio [7], in the data set filed under Danio rerio [8] and in the data set with Danio rerio [9] was “Non-toxic” in each case. The Activity entry was “Non-toxic” in the data set listed under Danio rerio [10], “Non-toxic” in the data set listed under Danio rerio [11] and “Dose-dependent effect” in the data set on Cancer cell lines [12]. For the same molecule, the metabolised at 2.5 h, 80 µM with beta-glucosidase was determined as 57%. For the same molecule, the Drug metabolism result was “Dose-dependent effect” in [13] and “metabolite_detected” in data set [14].

On to `O=c1c(O)c(-c2ccc(O)c(O)c2)oc2cc(O)cc(O)c12` [QUERCETIN], for which the outcome in the data set on HCT-116 [1], with HCT-116 [3] and in the data set on Cancer cell lines [2] was Active. Further, the Activity result in the data set listed under Danio rerio [4], in the data set listed under Danio rerio [5], in the data set filed under Danio rerio [6], in the data set listed under Danio rerio [7], in the data set listed under Danio rerio [8] and in the data set with Danio rerio [9] was “Non-toxic” each time. The Activity entry in the data set filed under Danio rerio [10] and in the data set listed under Danio rerio [11] was “Non-toxic” throughout. Moreover, in [15], the Drug metabolism entry is reported as “metabolite_notdetected”.

`O=c1c(O)c(-c2ccc(O[C@@H]3O[C@H](CO)[C@@H](O)[C@H](O)[C@H]3O)c(O)c2)oc2cc(O)cc(O)c12` [SPIRAEOSIDE]: the outcome with HCT-116 [1] and in the data set on HCT-116 [3] was Active. Moreover, the Activity in the data set filed under Danio rerio [4], in the data set listed under Danio rerio [5], in the data set filed under Danio rerio [6], in the data set listed under Danio rerio [7], in the data set filed under Danio rerio [8] and with Danio rerio [9] was 31.25% each time. Besides, the Activity is on record as 31.25% in the data set listed under Danio rerio [10] and “Non-toxic” in the data set listed under Danio rerio [11]. Further, the result in the data set on Cancer cell lines [2] was inactive. In addition, the metabolised at 2.5 h, 80 µM in the data set with beta-glucosidase worked out at 45%.
